Source: ChEMBL document CHEMBL1121663, “(Acylaryloxy)acetic acid diuretics. 3. 2,3-Dihydro-5-acyl-2-benzofurancarboxylic acids, a new class of uricosuric diuretics” (1981)

Tests used:
Canis familiaris [1] = assay: Compound was tested for diuretic activity in dogs at 5 mg/kg dose after oral administration measured as microequivalent of Cl-/minute; format: functional, Canis lupus familiaris, Urine
Method in brief: (§1)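 Oral dog test: water loading (250 mL po, then 500 mL 1 h later). One hour later bladders were emptied by catheter and compound or placebo given in gelatin capsules. Dogs were kept in metabolism cages. Voided urine plus catheterized bladder urine was pooled at 5 h, and Na+, K+ and Cl- were measured by standard methods. Geometric means are reported.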

Canis familiaris [2] = assay: Compound was tested for diuretic activity in dogs at 5 mg/kg dose after oral administration measured as microequivalent of K+/minute; format: functional, Canis lupus familiaris, Urine; method in brief: as §1
Canis familiaris [3] = assay: Compound was tested for diuretic activity in dogs at 5 mg/kg dose after oral administration measured as microequivalent of Na+/minute; format: functional, Canis lupus familiaris, Urine; method in brief: as §1
Canis familiaris [4] = assay: Compound was tested for diuretic activity in dogs at 5 mg/kg dose after intravenous administration measured as microequivalent of Cl-/minute (Control/Drug treated); format: functional, Canis lupus familiaris, Urine; conditions: in the assay text read “oral” for “intravenous”
Canis familiaris [5] = assay: Compound was tested for diuretic activity in dogs at 5 mg/kg dose after intravenous administration measured as microequivalent of K+/minute (Control/Drug treated); format: functional, Canis lupus familiaris, Urine; conditions: in the assay text read “oral” for “intravenous”
Rattus norvegicus [6] = assay: Natriuretic activity in rats at 27 mg/kg of dosage; mequiv of Na; format: functional
Method in brief: (§2)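 Rats housed three per metabolism cage received placebo vehicle or compound as a suspension in a final volume of 5.0 mL orally, with placebo groups run concurrently. Urine was collected over 0–5 h and analysed for Na+, K+ and Cl− by standard methods. Values are mequiv per cage, given as geometric means of three cages per dose level.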

Rattus norvegicus [7] = assay: Natriuretic activity in rats at 3 mg/kg of dosage; mequiv of Na; format: functional; method in brief: as §2
Rattus norvegicus [8] = assay: Natriuretic activity in rats at 81 mg/kg of dosage; mequiv of Na; format: functional; method in brief: as §2
Rattus norvegicus [9] = assay: Natriuretic activity in rats at 9 mg/kg of dosage; mequiv of Na; format: functional; method in brief: as §2
Canis familiaris [10] = assay: Diuretic activity in dogs following 5 mg/kg oral administration.
Canis familiaris [11] = assay: Compound was tested for diuretic activity in dogs at 5 mg/kg dose after oral administration measured as microequivalent of Na+/minute
Pan troglodytes = assay: Compound was tested for natriuretic activity in chimpanzee at 5 mg/kg dose activity is measured as microequivalent of Na+/minute; muequiv of Na+/min; format: functional
Method in brief: (§3)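 Inulin iv gave GFR; urate and inulin clearances and Na+, K+, Cl- excretion were measured by AutoAnalyzer. Controls were three 20-min periods; compound was given orally in aqueous solution via nasal catheter. Response was the mean of eight 15-20 min periods, reported as treatment minus control from single experiments.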

Canis familiaris [12] = assay: Compound was tested for diuretic activity in dogs at 5 mg/kg dose after intravenous administration measured as microequivalent of Cl-/minute; 9/132 (Control/Drug treated); format: functional, Canis lupus familiaris, Urine
Method in brief: (§4)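 Intravenous dog clearance study. A priming iv injection of 1.5 mL/kg isoosmotic pH 7.4 phosphate buffer (20 mg PO4/kg) was given first. This was followed by infusion of 3 mL/min pH 7.4 buffer containing 4% mannitol (6.9 mg PO4/min) throughout the experiment. Urinary Na+, K+ and Cl- were measured by standard methods. Each value is the mean of the two highest consecutive 15-min collections.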

Canis familiaris [13] = assay: Compound was tested for diuretic activity in dogs at 5 mg/kg dose after intravenous administration measured as microequivalent of Na+/minute; 22/144 (Control/Drug treated); format: functional, Canis lupus familiaris, Urine
[14] = Compound was tested for natriuretic activity in chimpanzee at 5 mg/kg dose activity is measured as ratio of clearance of urate / […]; Curate/Cinulin; format: functional; method in brief: as §3
Canis familiaris [15] = assay: Compound was tested for diuretic activity in dogs at 5 mg/kg dose after intravenous administration measured as microequivalent of Na+/minute; 11/118 (Control/Drug treated); format: functional, Canis lupus familiaris, Urine
Canis familiaris [16] = assay: Compound was tested for diuretic activity in dogs at 5 mg/kg dose after intravenous administration measured as microequivalent of Cl-/minute; 43/54 (Control/Drug treated); format: functional, Canis lupus familiaris, Urine; method in brief: as §4
Canis familiaris [17] = assay: Compound was tested for diuretic activity in dogs at 5 mg/kg dose after intravenous administration measured as microequivalent of K+/minute; 6/35 (Control/Drug treated); format: functional, Canis lupus familiaris, Urine; method in brief: as §4
Canis familiaris [18] = assay: Compound was tested for diuretic activity in dogs at 5 mg/kg dose after intravenous administration measured as microequivalent of K+/minute; format: functional, Canis lupus familiaris, Urine; conditions: in the assay text read “oral” for “intravenous”
Canis familiaris [19] = assay: Compound was tested for diuretic activity in dogs at 5 mg/kg dose after intravenous administration measured as microequivalent of Cl-/minute; format: functional, Canis lupus familiaris, Urine; conditions: in the assay text read “oral” for “intravenous”
Canis familiaris [20] = assay: Compound was tested for diuretic activity in dogs at 5 mg/kg dose after oral administration measured as microequivalent of Na+/minute; remark: listed apart in the source
[21] = Activity is measured as ratio of clearance of urate / […] at […]; Curate/Cinulin; format: functional
Method in brief: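 Inulin iv gave GFR, and urate clearance was measured by AutoAnalyzer. Controls came from three 20-min periods. Aqueous compound was given orally by nasal catheter, and the response was averaged over eight 15-20 min periods. Values are treatment minus control from single experiments.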

Canis familiaris [22] = assay: Compound was tested for diuretic activity in dogs at 5 mg/kg dose after intravenous administration measured as microequivalent of K+/minute; 4/19 (Control/Drug treated); format: functional, Canis lupus familiaris, Urine; method in brief: as §4

Row | Compound | Oral activity (Canis familiaris [1]) | Oral activity (Canis familiaris [2]) | Oral activity (Canis familiaris [3]) | Oral activity (Rattus norvegicus [6]) | Oral activity (Rattus norvegicus [7]) | Oral activity (Rattus norvegicus [8]) | Oral activity (Rattus norvegicus [9]) | Urine volume (Canis familiaris [10]) | further results
1 | NC(=O)C1Cc2cc(C(=O)c3cccs3)c(Cl)c(Cl)c2O1 (centres undefined) | 3 | 1.7 | 2.1 | 11 | 7 | 25 | 9 | 229 mL | Oral activity (Canis familiaris [4]): 3; Oral activity (Canis familiaris [5]): 1.7; Oral activity (Canis familiaris [11]): 2.1
2 | O=C(O)COc1ccc(C(=O)c2cccs2)c(Cl)c1Cl | 5.4 | 1.8 | 3.3 | 43 | 7 | 56 | 15 | 395 mL | Oral activity (Pan troglodytes): 318; Cl- excretion (Canis familiaris [12]): 132 µequiv/min; Na+ excretion (Canis familiaris [13]): 144 µequiv/min; Ratio [14]: 0.437
3 | O=C(c1ccco1)c1cc2c(c(Cl)c1Cl)OC(C(=O)O)C2 (centres undefined) |  |  |  | 218 | 69 | 322 | 150 |  | 
4 | O=C(c1cccs1)c1cc2c(c(Cl)c1Cl)O[C@@H](C(=O)O)C2 [listing 1 of 2 here] | 4.3 | 2.5 | 4.8 | 41 | 48 | 29 | 38 | 233 mL | Oral activity (Pan troglodytes): 95; Na+ excretion (Canis familiaris [15]): 118 µequiv/min; Cl- excretion (Canis familiaris [16]): 54 µequiv/min; K+ excretion (Canis familiaris [17]): 35 µequiv/min; Ratio [14]: 0.454
5 | N=C(N)NC(=O)C1Cc2cc(C(=O)c3cccs3)c(Cl)c(Cl)c2O1 (centres undefined) | 4.8 | 1.2 | 4.9 | 143 | 72 | 159 | 98 | 212 mL | Oral activity (Canis familiaris [18]): 1.2; Oral activity (Canis familiaris [19]): 4.8; Oral activity (Canis familiaris [20]): 4.9
6 | NNC(=O)C1Cc2cc(C(=O)c3cccs3)c(Cl)c(Cl)c2O1 (centres undefined) |  |  |  | 89 | 34 | 140 | 81 |  | 
7 | O=C(c1cccs1)c1cc2c(c(Cl)c1Cl)O[C@@H](C(=O)O)C2 [listing 2 of 2 here] |  |  |  |  |  |  |  |  | Ratio [21]: 0.157
8 | O=C(c1ccccc1)c1cc2c(c(Cl)c1Cl)OC(C(=O)O)C2 (centres undefined) |  |  |  | 117 | 59 | 119 | 85 |  | K+ excretion (Canis familiaris [22]): 19 µequiv/min
9 | N#CC1Cc2cc(C(=O)c3cccs3)c(Cl)c(Cl)c2O1 (centres undefined) |  |  |  | 10 | 6 | 8 | 9 | 190 mL | Oral activity (Canis familiaris [4]): 2.2; Oral activity (Canis familiaris [5]): 1.1; Oral activity (Canis familiaris [11]): 1
